Test results reported in ChEMBL document CHEMBL1139893, “Triterpene glycosides from the flower petals of sunflower (Helianthus annuus) and their anti-inflammatory activity” (2007).

What was measured:
Mus musculus [1] = test: Antiinflammatory activity in ICR mouse assessed as inhibition of TPA-induced edema per ear applied topically 30 mins before TPA treatment; format: functional
In short: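 Female SPF ICR mice. TPA (1.7 nmol, 1 µg) in 20 µL acetone was applied to the right ear only, 10 µL to each of the inner and outer surfaces. Sample or vehicle (CHCl3-MeOH 1:1, 20 µL) was applied topically about 30 min beforehand. Ear thickness was read with a pocket gauge before and 6 h after TPA. ID50 came from probit-graphic interpolation across four dose levels, five mice each.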

Mus musculus [2] = test: Inhibitory ratio of TPA-induced edema in presence of drug to TPA-induced edema in ICR mouse; format: functional
In short: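 Topical sample at 1.0 mg/ear, or CHCl3-MeOH (1:1, 20 µL) vehicle control, given about 30 min before TPA (1.7 nmol in 20 µL acetone) on the right ear of female ICR mice. Ear thickness was gauged before and 6 h after TPA. InhR = [(Edema A − Edema B)/Edema A] × 100. Mean of five mice, Student's t-test.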

SMILES	ID50 (Mus musculus [1])	Ratio (Mus musculus [2])
C[C@@H]1O[C@@H](O[C@H]2[C@H](O[C@H]3CC[C@]4(C)[C@H]5CC=C6[C@@H]7CC(C)(C)CC[C@]7(C(=O)O[C@@H]7OC[C@H](O)[C@H](O)[C@H]7O[C@@H]7O[C@@H](C)[C@H](O[C@@H]8O[C@H](CO)[C@@H](O)[C@H](O)[C@H]8O)[C@@H](O)[C@H]7O)CC[C@@]6(C)[C@]5(C)CC[C@H]4C3(C)C)O[C@H](CO)[C@@H](O[C@@H]3OC[C@@H](O)[C@H](O)[C@H]3O)[C@@H]2O)[C@H](O)[C@H](O)[C@H]1O [HELIANTHOSIDE 1]	144 nmol	71%
C[C@@H]1O[C@@H](O[C@@H]2[C@@H](O)[C@H](O[C@H]3CC[C@]4(C)[C@H]5CC=C6[C@@H]7CC(C)(C)CC[C@]7(C(=O)O[C@@H]7OC[C@H](O)[C@H](O)[C@H]7O[C@@H]7O[C@@H](C)[C@H](O[C@@H]8O[C@H](CO)[C@@H](O)[C@H](O)[C@H]8O)[C@@H](O)[C@H]7O)[C@H](O)C[C@@]6(C)[C@]5(C)CC[C@H]4C3(C)C)O[C@H](CO)[C@H]2O[C@@H]2OC[C@@H](O)[C@H](O)[C@H]2O)[C@H](O)[C@H](O)[C@H]1O [HELIANTHOSIDE 2]	135 nmol	77%
C[C@@H]1O[C@@H](O[C@H]2[C@H](O[C@H]3CC[C@]4(C)[C@H]5CC=C6[C@@H]7CC(C)(C)CC[C@]7(C(=O)O[C@@H]7O[C@H](CO)[C@@H](O)[C@H](O)[C@H]7O[C@@H]7O[C@@H](C)[C@H](O[C@@H]8O[C@H](CO)[C@@H](O)[C@H](O)[C@H]8O)[C@@H](O)[C@H]7O)[C@H](O)C[C@@]6(C)[C@]5(C)CC[C@H]4C3(C)C)O[C@H](CO)[C@@H](O[C@@H]3OC[C@@H](O)[C@H](O)[C@H]3O)[C@@H]2O)[C@H](O)[C@H](O)[C@H]1O [HELIANTHOSIDE 3]	156 nmol	73%
C[C@@H]1O[C@@H](O[C@@H]2[C@@H](O)[C@H](O[C@H]3CC[C@@]4(C)[C@@H](CC[C@]5(C)[C@@H]4CC=C4[C@@H]6CC(C)(C)CC[C@]6(C(=O)O[C@@H]6OC[C@@H](O)[C@H](O)[C@H]6O[C@@H]6O[C@@H](C)[C@H](O[C@@H]7O[C@H](CO)[C@@H](O)[C@H](O)[C@H]7O)[C@@H](O)[C@H]6O)[C@H](O)C[C@]45C)[C@]3(C)CO)O[C@H](CO)[C@H]2O[C@@H]2OC[C@@H](O)[C@H](O)[C@H]2O)[C@H](O)[C@H](O)[C@H]1O [HELIANTHOSIDE 4]	262 nmol	75%
C[C@@H]1O[C@@H](O[C@@H]2[C@@H](O)[C@H](O[C@H]3CC[C@]4(C)[C@H]5CC=C6[C@@H]7CC(C)(C)CC[C@]7(C(=O)O[C@@H]7O[C@H](CO)[C@@H](O)[C@H](O)[C@H]7O[C@@H]7O[C@@H](C)[C@H](O)[C@@H](O)[C@H]7O)[C@H](O)C[C@@]6(C)[C@]5(C)CC[C@H]4C3(C)C)O[C@H](CO)[C@H]2O[C@@H]2OC[C@@H](O)[C@H](O)[C@H]2O)[C@H](O)[C@H](O)[C@H]1O [HELIANTHOSIDE 5]	155 nmol	63%
C[C@@H]1O[C@@H](O[C@H]2CC[C@]3(C)[C@H]4CC=C5[C@@H]6CC(C)(C)CC[C@]6(C(=O)OC6OC[C@@H](O)[C@@H](O)[C@@H]6O[C@@H]6O[C@@H](C)[C@H](O[C@@H]7O[C@H](CO)[C@@H](O)[C@H](O)[C@H]7O)[C@@H](O)[C@H]6O)[C@H](O)C[C@@]5(C)[C@]4(C)CC[C@H]3C2(C)C)[C@H](O)[C@H](O)[C@H]1OC1OC[C@@H](O)[C@H](O)[C@H]1O (stereo partly specified) [HELIANTHOSIDE B]	65 nmol	80%
C[C@]12CCC(=O)C=C1CC[C@@H]1[C@@H]2[C@@H](O)C[C@@]2(C)[C@H]1CC[C@]2(O)C(=O)CO [HYDROCORTISONE]	83 nmol	99%
COc1ccc2c(c1)c(CC(=O)O)c(C)n2C(=O)c1ccc(Cl)cc1 [INDOMETHACIN]	838 nmol	96%
